Experimental data published in ChEMBL document CHEMBL3612019, “Revisiting 1,3,4-Oxadiazol-2-ones: Utilization in the Development of ABHD6 Inhibitors” (Bioorg Med Chem, 2015).
Activity calls are given as the source filed them. No cut-off for these calls is given here.

Columns and labels:
[1] = molecular target: T1, Monoacylglycerol lipase ABHD6 (Homo sapiens) (UniProt Q9BV23); experiment: Reversible inhibition of human ABHD6 expressed in HEK293 cells at 1 uM pre-incubated for 10 mins before 2-AG substrate addition followed by rapid 40 fold compound dilution measured after 10 to 90 mins by HPLC method; format: cell-based
T1 sequence (whole entry): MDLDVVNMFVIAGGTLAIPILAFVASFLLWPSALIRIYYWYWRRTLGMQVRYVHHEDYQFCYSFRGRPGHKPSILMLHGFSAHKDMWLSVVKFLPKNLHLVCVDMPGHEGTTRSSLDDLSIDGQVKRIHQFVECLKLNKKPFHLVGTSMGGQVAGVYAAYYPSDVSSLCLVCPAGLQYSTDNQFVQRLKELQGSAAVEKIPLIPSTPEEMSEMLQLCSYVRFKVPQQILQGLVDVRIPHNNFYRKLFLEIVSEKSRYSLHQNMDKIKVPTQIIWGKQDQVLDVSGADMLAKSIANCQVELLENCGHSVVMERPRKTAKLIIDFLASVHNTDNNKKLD

[2] = molecular target: T2, Fatty-acid amide hydrolase 1 (Homo sapiens) (UniProt O00519); experiment: Inhibition of human FAAH expressed in COS7 cell membranes at 10 uM pre-incubated for 10 mins before [3H]-AEA substrate addition by liquid scintillation counting; conditions: COS-7
T2 sequence (whole entry): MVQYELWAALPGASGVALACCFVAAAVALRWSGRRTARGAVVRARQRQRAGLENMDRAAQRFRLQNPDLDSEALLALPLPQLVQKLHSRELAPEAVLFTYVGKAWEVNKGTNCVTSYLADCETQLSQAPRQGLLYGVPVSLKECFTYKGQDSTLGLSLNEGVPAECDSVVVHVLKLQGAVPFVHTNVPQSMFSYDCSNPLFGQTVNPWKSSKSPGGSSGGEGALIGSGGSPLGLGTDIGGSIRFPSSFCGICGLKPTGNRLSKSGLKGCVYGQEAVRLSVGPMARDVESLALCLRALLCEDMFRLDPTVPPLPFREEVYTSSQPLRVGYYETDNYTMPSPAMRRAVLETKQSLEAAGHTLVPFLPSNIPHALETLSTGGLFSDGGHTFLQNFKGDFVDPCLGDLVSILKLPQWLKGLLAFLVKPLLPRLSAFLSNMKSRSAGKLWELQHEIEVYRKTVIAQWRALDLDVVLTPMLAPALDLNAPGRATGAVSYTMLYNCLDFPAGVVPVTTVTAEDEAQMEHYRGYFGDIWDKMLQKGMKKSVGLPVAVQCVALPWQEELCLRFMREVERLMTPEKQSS

[3] = molecular target: T1, Monoacylglycerol lipase ABHD6 (Homo sapiens); experiment: Inhibition of human ABHD6 expressed in HEK293 cells assessed as remaining enzyme activity by measuring reduction in glycerol production from 1-AG hydrolysis at 1 uM pre-incubated for 30 mins before 1-AG substrate addition and measured 90 mins post substrate addition by fluorescence method; values are per cent of control
[4] = molecular target: T3, Monoglyceride lipase (Homo sapiens) (UniProt Q99685); experiment: Inhibition of human MAGL expressed in HEK293 cells at 10 uM pre-incubated for 10 mins before 2-AG substrate addition by HPLC method; format: cell-based
T3 sequence (whole entry): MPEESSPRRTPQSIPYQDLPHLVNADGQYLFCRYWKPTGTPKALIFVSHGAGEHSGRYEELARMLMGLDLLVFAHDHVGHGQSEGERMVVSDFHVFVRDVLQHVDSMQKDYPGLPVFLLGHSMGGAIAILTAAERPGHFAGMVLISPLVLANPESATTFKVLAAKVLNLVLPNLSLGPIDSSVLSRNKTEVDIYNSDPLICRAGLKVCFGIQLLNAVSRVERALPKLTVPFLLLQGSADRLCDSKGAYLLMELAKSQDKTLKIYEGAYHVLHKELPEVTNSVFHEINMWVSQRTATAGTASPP
Summary of the method: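 Lysates of hMAGL-overexpressing HEK293 cells in 50 mM Tris–HCl pH 7.4 with 1 mM EDTA. After a 10 min preincubation with inhibitor or DMSO, 2-AG was added (final 50 µM) and incubated 10 min at 37 °C. The reaction was stopped and samples centrifuged. Arachidonic acid formation and 2-AG depletion were measured by HPLC. Replicates as for the FAAH assay.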

[5] = molecular target: T4, Lysophosphatidylserine lipase ABHD12 (Homo sapiens) (UniProt Q8N2K0); experiment: Inhibition of human ABHD12 expressed in HEK293 cells assessed as remaining enzyme activity at 1 uM pre-incubated for 10 mins before 2-AG substrate addition by HPLC method; format: cell-based
T4 sequence (whole entry): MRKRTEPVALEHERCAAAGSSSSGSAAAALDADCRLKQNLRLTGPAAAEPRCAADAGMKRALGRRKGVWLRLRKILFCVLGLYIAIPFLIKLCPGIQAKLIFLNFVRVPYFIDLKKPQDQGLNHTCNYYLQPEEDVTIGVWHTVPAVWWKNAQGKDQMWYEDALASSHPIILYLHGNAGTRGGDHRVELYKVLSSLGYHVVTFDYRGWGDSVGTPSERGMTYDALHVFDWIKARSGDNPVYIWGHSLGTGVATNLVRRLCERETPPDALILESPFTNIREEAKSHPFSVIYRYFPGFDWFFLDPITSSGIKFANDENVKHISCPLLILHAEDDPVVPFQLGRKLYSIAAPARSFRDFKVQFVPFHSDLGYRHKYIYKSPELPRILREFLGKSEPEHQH

inhibition [1]	inhibition [2]	residual activity [3] [%]	inhibition [4] [%]	inhibition [5]	Compound
Active	–	–	–	–	CCCCCCCCCCC[C@@H](C[C@@H]1OC(=O)[C@H]1CCCCCC)OC(=O)[C@H](CC(C)C)NC=O
–	inactive	63	30	inactive	CCOc1nn(Cc2cccc([N+](=O)[O-])c2)c(=O)o1
